Measured values taken from ChEMBL document CHEMBL3525944, “Nonlinear pharmacokinetics of 5-methoxy-N,N-dimethyltryptamine in mice” (Drug Metab Dispos, 2011).

Assays:
Mus musculus [1] = assay: AUC (0 to infinity) in wild-type FVB/N mouse at 10 mg/kg, iv by LC-MS/MS analysis; format: ADME, organism-based, Plasma; design: dose 10 mg/kg, route intravenous, time infinity; details: in vivo
[2] = Half life in CYP2D6-humanized transgenic FVB/N mouse at 2 mg/kg, iv by LC-MS/MS analysis; format: ADME, organism-based; design: dose 2 mg/kg, route intravenous; details: in vivo
[3] = Ratio of drug level in brain to serum in CYP2D6-humanized transgenic FVB/N mouse at 10 mg/kg, ip by LC-MS/MS analysis; format: ADME, organism-based; design: dose 10 mg/kg, route intraperitoneal
Outline: (§1)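 Mice dosed i.p. with 5-MeO-DMT in saline and killed at 20, 30 or 60 min. Brain homogenized in ice-cold saline and extracted liquid-liquid; serum processed by acetonitrile precipitation. Both quantified by LC-MS/MS (brain range 4.1-3000 nM). Ratio is brain over serum concentration at the same time point.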

Mus musculus [4] = assay: AUC (0 to infinity) in CYP2D6-humanized transgenic FVB/N mouse at 20 mg/kg, ip by LC-MS/MS analysis; format: ADME, organism-based, Plasma; design: time infinity, dose 20 mg/kg, route intraperitoneal; details: in vivo
[5] = Clearance in wild-type FVB/N mouse at 2 mg/kg, iv by LC-MS/MS analysis; format: ADME, organism-based; design: dose 2 mg/kg, route intravenous; details: in vivo
Mus musculus [6] = assay: AUC (0 to infinity) in CYP2D6-humanized transgenic FVB/N mouse at 20 mg/kg, iv by LC-MS/MS analysis; format: ADME, organism-based, Plasma; design: time infinity, dose 20 mg/kg, route intravenous; details: in vivo
Mus musculus [7] = assay: Dose normalized AUC (0 to infinity) in wild-type FVB/N mouse at 20 mg/kg, ip by LC-MS/MS analysis; format: ADME, organism-based; design: dose 20 mg/kg, route intraperitoneal; details: in vivo
Serum = assay: Drug uptake in CYP2D6-humanized transgenic FVB/N mouse serum by LC-MS/MS analysis; format: ADME, cell-free; details: read-out: Drug uptake
[8] = Ratio of drug level in brain to serum in wild-type FVB/N mouse at 10 mg/kg, ip by LC-MS/MS analysis; format: ADME, organism-based; design: dose 10 mg/kg, route intraperitoneal; outline: as §1
[9] = Cmax in CYP2D6-humanized transgenic FVB/N mouse at 20 mg/kg, ip by LC-MS/MS analysis; format: ADME, organism-based; design: dose 20 mg/kg, route intraperitoneal; details: in vivo
[10] = Clearance in CYP2D6-humanized transgenic FVB/N mouse at 2 mg/kg, iv by LC-MS/MS analysis; format: ADME, organism-based; design: dose 2 mg/kg, route intravenous; details: in vivo
Mus musculus [11] = assay: Dose normalized AUC (0 to infinity) in CYP2D6-humanized transgenic FVB/N mouse at 2 mg/kg, ip by LC-MS/MS analysis; format: ADME, organism-based; design: dose 2 mg/kg, route intraperitoneal; details: in vivo
[12] = Volume of distribution at steady state in CYP2D6-humanized transgenic FVB/N mouse at 2 mg/kg, iv by LC-MS/MS analysis; format: ADME, organism-based; design: dose 2 mg/kg, route intravenous; details: in vivo, read-out: Vdss
Outline: (§2)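 Male 8-week FVB/N wild-type or CYP2D6-humanized mice (25-30 g) given 5-MeO-DMT oxalate in saline i.v. at 5 µL/g body weight. Serum collected 0-180 min, N = 3 per time point, proteins precipitated with ice-cold acetonitrile containing internal standard, LC-MS/MS. Noncompartmental analysis of composite mean data; t1/2 = 0.693/terminal slope; Vss = CL×AUMC/AUC, CL = dose/AUC0→∞.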

[13] = Cmax in wild-type FVB/N mouse at 20 mg/kg, ip by LC-MS/MS analysis; format: ADME, organism-based; design: dose 20 mg/kg, route intraperitoneal; details: in vivo
Mus musculus [14] = assay: Dose normalized AUC (0 to infinity) in wild-type FVB/N mouse at 10 mg/kg, ip by LC-MS/MS analysis; format: ADME, organism-based; design: dose 10 mg/kg, route intraperitoneal; details: in vivo
Mus musculus [15] = assay: AUC (0 to infinity) in wild-type FVB/N mouse at 20 mg/kg, ip by LC-MS/MS analysis; format: ADME, organism-based, Plasma; design: time infinity, dose 20 mg/kg, route intraperitoneal; details: in vivo
Mus musculus [16] = assay: AUC (0 to infinity) in wild-type FVB/N mouse at 2 mg/kg, ip by LC-MS/MS analysis; format: ADME, organism-based, Plasma; design: time infinity, dose 2 mg/kg, route intraperitoneal; details: in vivo
Mus musculus [17] = assay: Dose normalized AUC (0 to infinity) in CYP2D6-humanized transgenic FVB/N mouse at 2 mg/kg, iv by LC-MS/MS analysis; format: ADME, organism-based; design: dose 2 mg/kg, route intravenous; details: in vivo
Mus musculus [18] = assay: Dose normalized AUC (0 to infinity) in CYP2D6-humanized transgenic FVB/N mouse at 10 mg/kg, ip by LC-MS/MS analysis; format: ADME, organism-based; design: dose 10 mg/kg, route intraperitoneal; details: in vivo
[19] = Half life in wild-type FVB/N mouse at 20 mg/kg, iv by LC-MS/MS analysis; format: ADME, organism-based; design: dose 20 mg/kg, route intravenous; details: in vivo; outline: as §2
[20] = Clearance in wild-type FVB/N mouse at 20 mg/kg, iv by LC-MS/MS analysis; format: ADME, organism-based; design: dose 20 mg/kg, route intravenous; details: in vivo
Mus musculus [21] = assay: Dose normalized AUC (0 to infinity) in CYP2D6-humanized transgenic FVB/N mouse at 20 mg/kg, ip by LC-MS/MS analysis; format: ADME, organism-based; design: dose 20 mg/kg, route intraperitoneal; details: in vivo
[22] = Bioavailability in CYP2D6-humanized transgenic FVB/N mouse at 2 mg/kg, ip by LC-MS/MS analysis; format: ADME, organism-based; details: in vivo
[23] = Half life in CYP2D6-humanized transgenic FVB/N mouse at 10 mg/kg, iv by LC-MS/MS analysis; format: ADME, organism-based; design: dose 10 mg/kg, route intravenous; details: in vivo
Mus musculus [24] = assay: AUC (0 to infinity) in wild-type FVB/N mouse at 10 mg/kg, ip by LC-MS/MS analysis; format: ADME, organism-based, Plasma; design: time infinity, dose 10 mg/kg, route intraperitoneal; details: in vivo
[25] = Volume of distribution at steady state in CYP2D6-humanized transgenic FVB/N mouse at 20 mg/kg, iv by LC-MS/MS analysis; format: ADME, organism-based; design: dose 20 mg/kg, route intravenous; details: in vivo, read-out: Vdss; outline: as §2
Mus musculus [26] = assay: Dose normalized AUC (0 to infinity) in CYP2D6-humanized transgenic FVB/N mouse at 10 mg/kg, iv by LC-MS/MS analysis; format: ADME, organism-based; design: dose 10 mg/kg, route intravenous; details: in vivo
[27] = Clearance in CYP2D6-humanized transgenic FVB/N mouse at 10 mg/kg, iv by LC-MS/MS analysis; format: ADME, organism-based; design: dose 10 mg/kg, route intravenous; details: in vivo
[28] = Clearance in wild-type FVB/N mouse at 10 mg/kg, iv by LC-MS/MS analysis; format: ADME, organism-based; design: dose 10 mg/kg, route intravenous; details: in vivo
[29] = Bioavailability in wild-type FVB/N mouse at 2 mg/kg, ip by LC-MS/MS analysis; format: ADME, organism-based; details: in vivo
[30] = Ratio of drug level in brain to serum in wild-type FVB/N mouse at 20 mg/kg, ip by LC-MS/MS analysis; format: ADME, organism-based; design: dose 20 mg/kg, route intraperitoneal; outline: as §1
[31] = Bioavailability in CYP2D6-humanized transgenic FVB/N mouse at 20 mg/kg, ip by LC-MS/MS analysis; format: ADME, organism-based; details: in vivo
[32] = Volume of distribution at steady state in CYP2D6-humanized transgenic FVB/N mouse at 10 mg/kg, iv by LC-MS/MS analysis; format: ADME, organism-based; design: dose 10 mg/kg, route intravenous; details: in vivo, read-out: Vdss; outline: as §2
Mus musculus [33] = assay: AUC (0 to infinity) in CYP2D6-humanized transgenic FVB/N mouse at 10 mg/kg, iv by LC-MS/MS analysis; format: ADME, organism-based, Plasma; design: time infinity, dose 10 mg/kg, route intravenous; details: in vivo
[34] = Cmax in wild-type FVB/N mouse at 10 mg/kg, ip by LC-MS/MS analysis; format: ADME, organism-based; design: dose 10 mg/kg, route intraperitoneal; details: in vivo
Mus musculus [35] = assay: Dose normalized AUC (0 to infinity) in CYP2D6-humanized transgenic FVB/N mouse at 20 mg/kg, iv by LC-MS/MS analysis; format: ADME, organism-based; design: dose 20 mg/kg, route intravenous; details: in vivo

SMILES: COc1ccc2[nH]cc(CCN(C)C)c2c1.O=C(O)C(=O)O
- AUC (Mus musculus [1]): 487 µmol·min/L
- half-life [2]: 8.4 min
- Kp [3]: 1.2
- AUC (Mus musculus [4]): 569 µmol·min/L
- clearance [5]: 11.4 L/h/kg
- AUC (Mus musculus [6]): 866 µmol·min/L
- AUC/dose (Mus musculus [7]): 7.13 kg·min/L
- concentration (Serum): 0.0041 µM
- Kp [8]: 1.8
- Cmax [9]: 18.3 µM
- clearance [10]: 11.4 L/h/kg
- AUC/dose (Mus musculus [11]): 2.28 kg·min/L
- Vd [12]: 2.55 L/kg
- Cmax [13]: 15.8 µM
- AUC/dose (Mus musculus [14]): 5.03 kg·min/L
- AUC (Mus musculus [15]): 654 µmol·min/L
- AUC (Mus musculus [16]): 24.9 µmol·min/L
- AUC/dose (Mus musculus [17]): 5.36 kg·min/L
- AUC/dose (Mus musculus [18]): 4.92 kg·min/L
- half-life [19]: 15 min
- clearance [20]: 6 L/h/kg
- AUC/dose (Mus musculus [21]): 6.2 kg·min/L
- bioavailability [22]: 42.5%
- half-life [23]: 12 min
- AUC (Mus musculus [24]): 231 µmol·min/L
- Vd [25]: 2.18 L/kg
- AUC/dose (Mus musculus [26]): 8.1 kg·min/L
- clearance [27]: 7.2 L/h/kg
- clearance [28]: 5.64 L/h/kg
- bioavailability [29]: 52.2%
- Kp [30]: 2.7
- bioavailability [31]: 65.6%
- Vd [32]: 1.68 L/kg
- AUC (Mus musculus [33]): 369 µmol·min/L
- Cmax [34]: 7 µM
- AUC/dose (Mus musculus [35]): 9.45 kg·min/L
